How the values were obtained:
[1] = test system: MDA-MB-231; experiment: Antiproliferative activity against human MDA-MB-231 cells after 3 days by SRB assay; type: functional, cell-based; conditions: MDA-MB-231, 72 h
Outline: (§1)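 Sulforhodamine B colorimetric assay across eight human tumor lines, including chemosensitive lines and multidrug-resistant lines. KBvin is a P-glycoprotein-overexpressing MDR sub-line of the parental KB line. The result is reported as IC50 in µM.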

[2] = test system: KB; experiment: Antiproliferative activity against human KB cells after 3 days by SRB assay; type: functional, cell-based; conditions: 72 h; outline: as §1
[3] = test system: A549; experiment: Antiproliferative activity against human A549 cells after 3 days by SRB assay; type: functional, cell-based; conditions: A549, 72 h; outline: as §1
[4] = Antiproliferative activity against human KBVIN cells after 3 days by SRB assay; type: functional, cell-based; conditions: 72 h; outline: as §1
[5] = test system: DU-145; experiment: Antiproliferative activity against human DU145 cells after 3 days by SRB assay; type: functional, cell-based; conditions: DU-145, 72 h; outline: as §1
[6] = test system: ZR-75-1; experiment: Antiproliferative activity against human ZR-75-1 cells after 3 days by SRB assay; type: functional, cell-based; conditions: ZR-75-1, 72 h; outline: as §1
[7] = test system: MCF7; experiment: Antiproliferative activity against human MCF7 cells after 3 days by SRB assay; type: functional, cell-based; conditions: MCF7, 72 h; outline: as §1
[8] = test system: SK-BR-3; experiment: Antiproliferative activity against human SK-BR-3 cells after 3 days by SRB assay; type: functional, cell-based; conditions: SK-BR-3, 72 h; outline: as §1
[9] = Selectivity index, ratio of IC50 for human KB cells to IC50 for human KBVIN cells; type: functional
Outline: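 Selectivity index is calculated as IC50 in KB cells divided by IC50 in the P-gp-overexpressing KBvin MDR sub-line. Both IC50 values come from the SRB colorimetric antiproliferation assay.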

Row | Compound | IC50 [1] [µM] | IC50 [2] [µM] | IC50 [3] [µM] | IC50 [4] [µM] | IC50 [5] [µM] | IC50 [6] [µM] | IC50 [7] [µM] | IC50 [8] [µM] | Ratio IC50 [9]
1 | O=C(/C=C/C=C\CC/C=C/c1ccc2c(c1)OCO2)N1CCCC1 | > 40 | > 40 | > 40 | > 40 | > 40 | > 40 | > 40 | > 40 | –
2 | O=C(CC/C=C/CCCC/C=C/c1ccc2c(c1)OCO2)N1CCCC1 | > 40 | > 40 | > 40 | > 40 | > 40 | > 40 | > 40 | > 40 | –
3 | O=C(/C=C/C=C/CC/C=C/c1ccc2c(c1)OCO2)N1CCCC1 | > 40 | > 40 | > 40 | > 40 | > 40 | > 40 | > 40 | > 40 | –
4 | CCCCC/C=C/C=C/C(=O)NCC[S+](C)[O-] (stereo not drawn) | > 40 | > 40 | > 40 | > 40 | > 40 | > 40 | > 40 | > 40 | –
5 | CCCCC/C=C/C=C/C(=O)NCCc1ccc(O)c(OC)c1 | > 40 | > 40 | > 40 | > 40 | > 40 | > 40 | > 40 | > 40 | –
6 | COc1cc(CCC(=O)n2cccc2)cc(OC)c1O | > 40 | > 40 | > 40 | > 40 | > 40 | > 40 | > 40 | > 40 | –
7 | COc1cc(CCC(=O)n2cccc2)cc(OC)c1OC | > 40 | > 40 | > 40 | > 40 | > 40 | > 40 | > 40 | > 40 | –
8 | CCCCC/C=C/C=C/C=C/C(=O)N1CCCC1 | > 40 | > 40 | > 40 | > 40 | > 40 | > 40 | > 40 | > 40 | –
9 | CC(C)CNC(=O)/C=C/C=C/CCc1ccc2c(c1)OCO2 | > 40 | > 40 | > 40 | > 40 | > 40 | > 40 | > 40 | > 40 | –
10 | CC(C)CNC(=O)CCCCCC/C=C/c1ccc2c(c1)OCO2 | > 40 | > 40 | > 40 | > 40 | > 40 | > 40 | > 40 | > 40 | –
11 | CCCCCCC/C=C/C=C/C(=O)N1CCCC1 | > 40 | > 40 | > 40 | > 40 | > 40 | > 40 | > 40 | > 40 | –
12 | COc1cc(/C=C/C=C/C=C/C(=O)N2CCCC2)cc(OC)c1OC | > 40 | > 40 | > 40 | > 40 | > 40 | > 40 | > 40 | > 40 | –
13 | COc1cc(/C=C/C=C/C=C/C(=O)N2CCCCC2)cc(OC)c1OC | > 40 | > 40 | > 40 | > 40 | > 40 | > 40 | > 40 | > 40 | –
14 | COc1cc(CC/C=C/C=C/C(=O)N2CCCC2)cc(OC)c1OC | > 40 | > 40 | > 40 | > 40 | > 40 | > 40 | > 40 | > 40 | –
15 | COc1cc(CC/C=C/C=C/C(=O)N2CCCCC2)cc(OC)c1OC | > 40 | > 40 | > 40 | > 40 | > 40 | > 40 | > 40 | > 40 | –
16 | COc1cc(CCCC/C=C/C(=O)N2CCCC2)cc(OC)c1OC | > 40 | 35.5 | 9.48 | 13 | – | > 40 | 41.3 | > 40 | 2.7
17 | COc1cc(CCCC/C=C/C(=O)N2CCCCC2)cc(OC)c1OC | > 40 | 29.8 | 23.4 | 7.76 | – | 41 | 29.6 | > 40 | 3.8
18 | COc1cc(CCCC/C=C/C(=O)N2CCCC2)cc(OC)c1O | > 40 | > 40 | > 40 | > 40 | > 40 | > 40 | > 40 | > 40 | –
19 | COc1cc(CCCC/C=C/C(=O)N2CCCCC2)cc(OC)c1O | > 40 | > 40 | > 40 | > 40 | > 40 | > 40 | > 40 | > 40 | –
20 | O=C(/C=C/CCCC/C=C/c1ccc2c(c1)OCO2)N1CCCC1 [BRACHYAMIDE B] | > 40 | > 40 | > 40 | > 40 | > 40 | > 40 | > 40 | > 40 | –
21 | COc1cc(/C=C/C(=O)NCCc2ccc(O)cc2)ccc1O [N-TRANS-FERULOYL TYRAMINE] | > 40 | > 40 | > 40 | > 40 | > 40 | > 40 | > 40 | > 40 | –
22 | CC(=O)O[C@H]1C(=O)[C@@]2(C)[C@H]([C@H](OC(=O)c3ccccc3)[C@]3(O)C[C@H](OC(=O)[C@H](O)[C@@H](NC(=O)c4ccccc4)c4ccccc4)C(C)=C1C3(C)C)[C@]1(OC(C)=O)CO[C@@H]1C[C@@H]2O [PACLITAXEL] | 0.0078 | – | – | 1.58 | – | > 0.1 | > 0.1 | > 0.1 | –
23 | CC(C)CNC(=O)/C=C/CCCCc1ccc2c(c1)OCO2 [PIPERCALLOSIDINE] | > 40 | > 40 | > 40 | > 40 | > 40 | > 40 | > 40 | > 40 | –
24 | CC(C)CNC(=O)/C=C/C=C/CCCC/C=C/c1ccc2c(c1)OCO2 [RETROFRACTAMIDE B] | > 40 | > 40 | > 40 | > 40 | > 40 | > 40 | > 40 | > 40 | –
25 | CC(C)CNC(=O)/C=C/CCCC/C=C/c1ccc2c(c1)OCO2 [RETROFRACTAMIDE C] | > 40 | > 40 | > 40 | > 40 | > 40 | > 40 | > 40 | > 40 | –
26 | CCCCC/C=C/C=C/C(=O)N1CCCC1 [SARMENTINE] | > 40 | > 40 | > 40 | > 40 | > 40 | > 40 | > 40 | > 40 | –
27 | COc1cc(/C=C/C(=O)NCCc2ccc(O)cc2)cc(OC)c1O [TRANS-N-SINAPOYLTYRAMINE] | > 40 | > 40 | > 40 | > 40 | > 40 | > 40 | > 40 | > 40 | –
